Results: ChEMBL document CHEMBL1157575, “Antitumor agents. 272. Structure-activity relationships and in vivo selective anti-breast cancer activity of novel neo-tanshinlactone analogues” (J Med Chem, 2010)
In brackets after ≈: the same amount, converted by molar mass.

Key:
SK-BR-3 = experiment: Growth inhibition of human SK-BR-3 cells after 72 hrs by SRB assay; assay type: functional; details: SK-BR-3, 72 h, read-out: ED50 (the source's name)
Outline: (§1)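 SRB assay. Cells were grown in RPMI-1640 with 10% FBS at 37 °C and 5% CO2, then seeded in 96-well plates. Compound was added from DMSO stock, followed by 72 h incubation. Cells were fixed with 10% TCA, stained with 0.4% SRB, solubilized in 10 mM Tris base, and read at 515 nm. ED50 is the concentration giving 50% reduction of net protein increase versus control; mean of at least three independent determinations.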

ZR-75-1 [1] = experiment: Growth inhibition of human ZR-75-1 cells after 72 hrs by SRB assay; assay type: functional; details: ZR-75-1, 72 h, read-out: ED50 (the source's name); outline: as §1
MDA-MB-231 = experiment: Growth inhibition of human MDA-MB-231 cells after 72 hrs by SRB assay; assay type: functional; details: MDA-MB-231, 72 h, read-out: ED50 (the source's name); outline: as §1
A549 = experiment: Cytotoxicity against human A549 cells after 72 hrs by SRB assay; assay type: functional; details: A549, 72 h, read-out: ED50 (the source's name)
DU-145 = experiment: Cytotoxicity against human DU145 cells after 72 hrs by SRB assay; assay type: functional; details: DU-145, 72 h, read-out: ED50 (the source's name)
KB = experiment: Cytotoxicity against human KB cells after 72 hrs by SRB assay; assay type: functional; details: read-out: ED50 (the source's name); outline: as §1
[2] = Cytotoxicity against human KBVIN cells after 72 hrs by SRB assay; assay type: functional; details: read-out: ED50 (the source's name); outline: as §1
MCF7 = experiment: Growth inhibition of human MCF7 cells after 72 hrs by SRB assay; assay type: functional; details: MCF7, 72 h, read-out: ED50 (the source's name); outline: as §1
ZR-75-1 [3] = experiment: Selectivity for ED50 for human ZR-75-1 to ED50 for human SK-BR-3; assay type: functional
Outline: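 SRB growth assay: ZR-75-1 and SK-BR-3 cells in RPMI-1640 with 10% FBS at 37 °C under 5% CO2, seeded in 96-well plates, compound added from DMSO stock, 72 h exposure, TCA fixation, SRB staining, absorbance at 515 nm. ED50 is 50% reduction of net protein increase, averaged from ≥3 independent runs; ratio of ZR-75-1 to SK-BR-3 ED50.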

[4] = Cytotoxicity against human 184A1 cells after 72 hrs by MTT assay; assay type: cell-based; details: read-out: ED50
Outline: (§2)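 MTT assay. Cells were seeded at 5000/well in recommended growth medium and incubated overnight. Compound was added in DMSO, followed by 72 h at 37 °C in 5% CO2. MTT reagent was added for 2 h and formazan was read at OD 570 nm. Values were interpolated ED50; data are from replicates in a single experiment.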

[5] = Cytotoxicity against human MCF10A cells after 72 hrs by MTT assay; assay type: cell-based, MCF-10A; details: read-out: ED50; outline: as §2
ZR-75-1 [6] = experiment: Antitumor activity against human ZR-75-1 cells xenografted in athymic nude mouse SCID assessed as mean time to end point at 10 mg/kg, ip administered in QOD schedule; assay type: functional; details: route intraperitoneal
Outline: (§3)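 Female SCID mice, 5 weeks old, 20-24 g, implanted s.c. in the right flank with 1 × 10^7 ZR-75-1 cells in PBS. Tumors were caliper-measured, with volume = w² × l/2. Dosing was i.p. in vehicle (4% benzyl alcohol/6% cremophor/90% D5W); vehicle controls were given qod to end. TTE is the mean time to endpoint. %TGD = (T−C)/C × 100. Logrank test, P ≤ 0.05.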

ZR-75-1 [7] = experiment: Antitumor activity against human ZR-75-1 cells xenografted in athymic nude mouse SCID assessed as tumor growth delay at 10 mg/kg, ip administered in QOD schedule; assay type: functional; details: route intraperitoneal; outline: as §3
[8] = molecular target: Casein kinase II subunit alpha (Homo sapiens) (UniProt P68400); experiment: Inhibition of human recombinant CK2alpha1 expressed in Sf9 cells at 10 uM
Chain of Casein kinase II subunit alpha (Homo sapiens) (P68400 whole entry, looked up): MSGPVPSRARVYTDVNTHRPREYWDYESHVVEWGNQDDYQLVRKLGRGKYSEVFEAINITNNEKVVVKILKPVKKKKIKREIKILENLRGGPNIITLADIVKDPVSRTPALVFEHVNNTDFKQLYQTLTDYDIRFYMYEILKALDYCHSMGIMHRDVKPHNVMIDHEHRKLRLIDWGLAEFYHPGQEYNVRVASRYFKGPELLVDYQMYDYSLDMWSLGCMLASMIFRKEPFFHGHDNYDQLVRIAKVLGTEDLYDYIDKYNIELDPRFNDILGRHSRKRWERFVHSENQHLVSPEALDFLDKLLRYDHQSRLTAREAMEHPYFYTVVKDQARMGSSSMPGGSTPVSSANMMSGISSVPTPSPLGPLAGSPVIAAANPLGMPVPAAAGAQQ

[9] = molecular target: Tyrosine-protein kinase ABL1 (Mus musculus) (UniProt P00520); experiment: Inhibition of mouse recombinant ABL expressed in Escherichia coli at 10 uM
Chain of Tyrosine-protein kinase ABL1 (Mus musculus) (P00520 whole entry): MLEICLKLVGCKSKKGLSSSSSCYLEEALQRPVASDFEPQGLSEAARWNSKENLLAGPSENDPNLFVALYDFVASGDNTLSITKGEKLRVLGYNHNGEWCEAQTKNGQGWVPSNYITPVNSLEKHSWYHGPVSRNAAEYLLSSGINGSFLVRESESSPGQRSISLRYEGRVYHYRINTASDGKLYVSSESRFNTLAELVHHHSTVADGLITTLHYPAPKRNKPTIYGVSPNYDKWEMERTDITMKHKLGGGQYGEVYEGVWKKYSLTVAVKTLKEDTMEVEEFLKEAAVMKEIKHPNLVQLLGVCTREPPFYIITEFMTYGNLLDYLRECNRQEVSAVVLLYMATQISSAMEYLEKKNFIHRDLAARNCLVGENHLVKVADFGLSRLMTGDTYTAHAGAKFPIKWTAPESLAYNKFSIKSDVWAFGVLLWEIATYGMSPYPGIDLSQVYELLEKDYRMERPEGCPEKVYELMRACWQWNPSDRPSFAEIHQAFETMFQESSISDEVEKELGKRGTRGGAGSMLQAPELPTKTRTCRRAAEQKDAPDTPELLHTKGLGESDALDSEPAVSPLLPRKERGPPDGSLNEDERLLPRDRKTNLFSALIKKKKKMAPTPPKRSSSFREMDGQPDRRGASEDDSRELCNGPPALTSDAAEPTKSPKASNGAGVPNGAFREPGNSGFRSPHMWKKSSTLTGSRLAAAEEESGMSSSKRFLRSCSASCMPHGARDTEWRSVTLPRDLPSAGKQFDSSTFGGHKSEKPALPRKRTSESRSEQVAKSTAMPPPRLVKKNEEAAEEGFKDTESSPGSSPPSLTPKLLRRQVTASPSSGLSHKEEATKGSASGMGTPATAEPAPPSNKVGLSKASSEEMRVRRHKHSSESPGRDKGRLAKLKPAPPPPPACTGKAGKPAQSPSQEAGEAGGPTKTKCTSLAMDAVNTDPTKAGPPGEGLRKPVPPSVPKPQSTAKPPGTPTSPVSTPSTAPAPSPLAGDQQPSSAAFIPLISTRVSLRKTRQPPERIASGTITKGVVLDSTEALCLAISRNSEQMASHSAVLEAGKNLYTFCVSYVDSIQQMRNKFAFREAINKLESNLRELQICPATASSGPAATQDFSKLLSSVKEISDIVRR

[10] = molecular target: RAC-alpha serine/threonine-protein kinase (Homo sapiens) (UniProt P31749); experiment: Inhibition of human recombinant AKT1 expressed in Sf21 cells at 10 uM
Chain of RAC-alpha serine/threonine-protein kinase (Homo sapiens) (P31749 whole entry): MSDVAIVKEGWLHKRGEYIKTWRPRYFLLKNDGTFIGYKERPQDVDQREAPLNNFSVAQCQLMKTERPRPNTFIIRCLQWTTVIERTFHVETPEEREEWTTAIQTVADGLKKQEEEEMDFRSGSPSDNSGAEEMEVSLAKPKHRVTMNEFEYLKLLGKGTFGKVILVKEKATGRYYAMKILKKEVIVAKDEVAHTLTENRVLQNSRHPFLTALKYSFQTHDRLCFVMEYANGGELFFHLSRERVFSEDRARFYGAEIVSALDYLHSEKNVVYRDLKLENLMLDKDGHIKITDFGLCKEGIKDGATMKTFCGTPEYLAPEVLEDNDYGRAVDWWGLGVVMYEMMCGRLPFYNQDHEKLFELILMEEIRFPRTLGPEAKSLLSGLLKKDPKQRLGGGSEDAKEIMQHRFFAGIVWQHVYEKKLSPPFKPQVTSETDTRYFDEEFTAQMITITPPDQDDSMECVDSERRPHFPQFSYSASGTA

Q: Which results are given for `Cc1coc2c1c(=O)oc1c3cccc(C(C)Br)c3ccc21` (stereo unspecified)?
A: EC50 (SK-BR-3): 0.1 µg/mL (≈ 0.28 µM); EC50 (ZR-75-1 [1]): 0.1 µg/mL (≈ 0.28 µM); EC50 (MDA-MB-231): 14 µg/mL (≈ 39.2 µM); EC50 (A549): > 20 µg/mL; EC50 (DU-145): 18 µg/mL (≈ 50.4 µM); EC50 (KB): 13 µg/mL (≈ 36.4 µM); EC50 [2]: > 20 µg/mL

Q: With `COc1ccc(-c2coc3c2c(=O)oc2c4ccccc4ccc32)cc1` as the compound, how does the EC50 (SK-BR-3) read?
A: The EC50 was 5.8 µg/mL (≈ 16.9 µM).

Q: Which results are given for `CCc1cccc2c1ccc1c3occ(CC)c3c(=O)oc21`?
A: EC50 (MCF7): 1.3 µg/mL (≈ 4.45 µM); EC50 (SK-BR-3): 1.5 µg/mL (≈ 5.13 µM); EC50 (ZR-75-1 [1]): 0.6 µg/mL (≈ 2.05 µM); EC50 (MDA-MB-231): > 10 µg/mL; EC50 (A549): 18 µg/mL (≈ 61.6 µM); EC50 (DU-145): 16 µg/mL (≈ 54.7 µM); EC50 (KB): 12 µg/mL (≈ 41 µM); EC50 [2]: 15 µg/mL (≈ 51.3 µM)

Q: For `CCCc1cccc2c1ccc1c3occ(C)c3c(=O)oc21`, which EC50 (MCF7) is on record?
A: The EC50 was 1.2 µg/mL (≈ 4.1 µM).

Q: And the EC50 (SK-BR-3)?
A: Its EC50 is 0.1 µg/mL (≈ 0.342 µM).

Q: And the EC50 (ZR-75-1 [1])?
A: The EC50 was 0.3 µg/mL (≈ 1.03 µM).

Q: What about the EC50 (MDA-MB-231) of the same compound?
A: Its EC50 is greater than 10 µg/mL.

Q: And the EC50 (DU-145)?
A: Its EC50 is 15 µg/mL (≈ 51.3 µM).

Q: What about the EC50 (KB) of the same compound?
A: Its EC50 is 12 µg/mL (≈ 41 µM).

Q: What about the EC50 [2] of the same compound?
A: The EC50 was 11 µg/mL (≈ 37.6 µM).

Q: What about the “Ratio ED50” value (ZR-75-1 [3]) of the same compound?
A: Its value is 3.

Q: For `CCc1cccc2c1ccc1c3occ(C)c3c(=S)oc21`, which EC50 (MCF7) is on record?
A: The EC50 was greater than 20 µg/mL.

Q: And the EC50 (SK-BR-3)?
A: Its EC50 is 16 µg/mL (≈ 54.4 µM).

Q: With `CCc1coc2c1c(=O)oc1c3cccc(C)c3ccc21` as the compound, how does the EC50 (MCF7) read?
A: Its EC50 is 7.5 µg/mL (≈ 26.9 µM).

Q: And the EC50 (SK-BR-3)?
A: The EC50 was 11 µg/mL (≈ 39.5 µM).

Q: Which EC50 (SK-BR-3) does the source give for `Cc1coc2c1c(=O)[nH]c1c3ccccc3ccc12` here?
A: The EC50 was 4.4 µg/mL (≈ 17.7 µM).

Q: Which EC50 (MCF7) does the source give for `Cc1coc2c1c(=O)oc1c3ccccc3ccc21` here?
A: The EC50 was 4 µg/mL (≈ 16 µM).

Q: And the EC50 (SK-BR-3)?
A: The EC50 was 1 µg/mL (≈ 4 µM).

Q: And the EC50 (ZR-75-1 [1])?
A: The EC50 was 4 µg/mL (≈ 16 µM).

Q: Which results are given for `Cc1coc2c1c(=O)oc1c3ccccc3n(C)c(=O)c21`?
A: EC50 (MCF7): 11 µg/mL (≈ 39.1 µM); EC50 (SK-BR-3): 12 µg/mL (≈ 42.7 µM)

Q: With `Cc1cc2c(=O)oc3c4ccccc4ccc3c2o1` as the compound, how does the EC50 (MCF7) read?
A: The EC50 was greater than 20 µg/mL.

Q: What about the EC50 (SK-BR-3) of the same compound?
A: Its EC50 is 12 µg/mL (≈ 48 µM).

Q: Which EC50 (MCF7) does the source give for `CCc1cccc2c1ccc1c3occ(C)c3c(=O)oc21` here?
A: The EC50 was 0.2 µg/mL (≈ 0.719 µM).

Q: And the EC50 (SK-BR-3)?
A: Its EC50 is 0.1 µg/mL (≈ 0.359 µM).

Q: What about the EC50 (ZR-75-1 [1]) of the same compound?
A: The EC50 was 0.1 µg/mL (≈ 0.359 µM).

Q: And the EC50 (MDA-MB-231)?
A: Its EC50 is 8.8 µg/mL (≈ 31.6 µM).

Q: And the EC50 (A549)?
A: The EC50 was 11 µg/mL (≈ 39.5 µM).

Q: What about the EC50 (DU-145) of the same compound?
A: Its EC50 is 16 µg/mL (≈ 57.5 µM).

Q: What about the EC50 (KB) of the same compound?
A: The EC50 was 13 µg/mL (≈ 46.7 µM).

Q: What about the CC50 at 72 h [4] of the same compound?
A: The CC50 at 72 h was 4.4 µg/mL (≈ 15.8 µM).

Q: And the CC50 at 72 h [5]?
A: The CC50 at 72 h was 2.7 µg/mL (≈ 9.7 µM).

Q: And the Activity (ZR-75-1 [6])?
A: Its Activity is 29.5 days.

Q: And the Activity (ZR-75-1 [7])?
A: The Activity was 95%.

Q: What about the inhibition [8] of the same compound?
A: Its inhibition is 99%.

Q: What about the inhibition [9] of the same compound?
A: Its inhibition is 93%.

Q: And the inhibition [10]?
A: Its inhibition is 93%.

Q: Which results are given for `Cc1coc2c1c(=O)oc1c3cccc(F)c3ccc21`?
A: EC50 (MCF7): 4.5 µg/mL (≈ 16.8 µM); EC50 (SK-BR-3): 1.1 µg/mL (≈ 4.1 µM); EC50 (ZR-75-1 [1]): 0.8 µg/mL (≈ 2.98 µM); EC50 (MDA-MB-231): > 10 µg/mL; EC50 (A549): 14 µg/mL (≈ 52.2 µM); EC50 (DU-145): 18 µg/mL (≈ 67.1 µM); EC50 (KB): 13 µg/mL (≈ 48.5 µM); EC50 [2]: 15 µg/mL (≈ 55.9 µM)

Q: For `Cc1coc2c1c(=O)oc1c3cccc(O)c3ccc21`, which EC50 (MCF7) is on record?
A: The EC50 was 15 µg/mL (≈ 56.3 µM).

Q: And the EC50 (SK-BR-3)?
A: The EC50 was 5 µg/mL (≈ 18.8 µM).

Q: Which EC50 (MCF7) does the source give for `CCCn1c(=O)c2c3occ(C)c3c(=O)oc2c2ccccc21` here?
A: Its EC50 is greater than 20 µg/mL.

Q: And the EC50 (SK-BR-3)?
A: Its EC50 is 15 µg/mL (≈ 48.5 µM).

Q: What does the source list for `Cc1coc2c1c(=S)oc1c3ccccc3ccc21`?
A: EC50 (MCF7): > 20 µg/mL; EC50 (SK-BR-3): > 20 µg/mL

Q: Which EC50 (MCF7) does the source give for `COc1cccc2c1ccc1c3occ(C)c3c(=O)oc21` here?
A: Its EC50 is 2.3 µg/mL (≈ 8.21 µM).

Q: And the EC50 (SK-BR-3)?
A: Its EC50 is 0.2 µg/mL (≈ 0.714 µM).

Q: And the EC50 (ZR-75-1 [1])?
A: Its EC50 is 0.1 µg/mL (≈ 0.357 µM).

Q: What about the EC50 (MDA-MB-231) of the same compound?
A: The EC50 was 6.4 µg/mL (≈ 22.8 µM).

Q: What about the EC50 (DU-145) of the same compound?
A: Its EC50 is 14 µg/mL (≈ 50 µM).

Q: What about the EC50 (KB) of the same compound?
A: The EC50 was 13 µg/mL (≈ 46.4 µM).

Q: And the EC50 [2]?
A: Its EC50 is 12 µg/mL (≈ 42.8 µM).
